Experimental data taken from ChEMBL document CHEMBL6134795, “Mannich reaction mediated derivatization of chromones and their biological evaluations as putative multipotent ligands for the treatment of Alzheimer's disease” (RSC Med Chem, 2024).
Calls of active or inactive are those of the source. The rule behind the calls is not given here.

Tests used:
[1] = target: T1, Amine oxidase [flavin-containing] B (Homo sapiens, UniProt P27338); test: Inhibition of recombinant MAO-B (unknown origin) at 20 uM preincubated for 30 mins followed substrate addition by Amplex Red reagent based fluorescence analysis relative to control
T1 sequence (P27338 whole entry): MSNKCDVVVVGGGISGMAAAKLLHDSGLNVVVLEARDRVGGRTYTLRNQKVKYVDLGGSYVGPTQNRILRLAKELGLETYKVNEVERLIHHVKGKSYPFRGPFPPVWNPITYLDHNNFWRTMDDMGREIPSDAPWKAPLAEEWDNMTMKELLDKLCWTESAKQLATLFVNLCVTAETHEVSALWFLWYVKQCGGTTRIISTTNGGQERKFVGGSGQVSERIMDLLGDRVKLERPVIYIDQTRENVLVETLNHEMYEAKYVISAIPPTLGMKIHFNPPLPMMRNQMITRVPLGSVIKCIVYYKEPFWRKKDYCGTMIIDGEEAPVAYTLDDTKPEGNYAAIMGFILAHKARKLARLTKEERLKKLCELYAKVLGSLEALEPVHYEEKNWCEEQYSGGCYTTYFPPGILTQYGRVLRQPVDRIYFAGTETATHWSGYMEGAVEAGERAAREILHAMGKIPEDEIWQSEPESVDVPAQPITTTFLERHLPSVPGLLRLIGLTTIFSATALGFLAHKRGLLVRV
How it was run: (§1)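 Recombinant MAO enzyme preincubated with compound 30 min at 37 °C; substrate, HRP and Amplex Red working solution then added; H2O2 formation read at 37 °C by fluorescence, ex 545/em 590 nm. Screening at 20 μM as % inhibition versus control; IC50 only for compounds above 50% inhibition at 20 μM; triplicate (n = 3).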

[2] = target: T2, Amine oxidase [flavin-containing] A (Homo sapiens, UniProt P21397); test: Inhibition of recombinant MAO-A (unknown origin) at 20 uM preincubated for 30 mins followed substrate addition by Amplex Red reagent based fluorescence analysis relative to control; how it was run: as §1
T2 sequence (P21397 whole entry): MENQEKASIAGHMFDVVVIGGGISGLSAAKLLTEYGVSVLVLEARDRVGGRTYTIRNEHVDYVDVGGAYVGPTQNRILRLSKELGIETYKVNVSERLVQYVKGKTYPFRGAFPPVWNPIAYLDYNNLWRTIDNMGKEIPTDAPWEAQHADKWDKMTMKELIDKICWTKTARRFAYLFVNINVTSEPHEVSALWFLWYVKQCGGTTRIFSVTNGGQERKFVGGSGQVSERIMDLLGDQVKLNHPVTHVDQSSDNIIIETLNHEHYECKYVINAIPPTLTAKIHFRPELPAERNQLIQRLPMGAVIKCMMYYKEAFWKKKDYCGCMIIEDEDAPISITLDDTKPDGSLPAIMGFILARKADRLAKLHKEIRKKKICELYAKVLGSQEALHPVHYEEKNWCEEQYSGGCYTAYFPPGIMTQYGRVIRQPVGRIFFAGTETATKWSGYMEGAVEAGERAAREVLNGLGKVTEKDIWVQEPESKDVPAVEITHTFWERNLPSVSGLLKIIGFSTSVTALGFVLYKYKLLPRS

Cholinesterase [3] = target: T3, Cholinesterase (Homo sapiens, UniProt P06276); test: Inhibition of recombinant BuChE (unknown origin) using BTCI as substrate at 20 uM preincubated for 30 mins followed by substrate addition by TECAN multiplate reader analysis relative to control
T3 sequence (P06276 whole entry): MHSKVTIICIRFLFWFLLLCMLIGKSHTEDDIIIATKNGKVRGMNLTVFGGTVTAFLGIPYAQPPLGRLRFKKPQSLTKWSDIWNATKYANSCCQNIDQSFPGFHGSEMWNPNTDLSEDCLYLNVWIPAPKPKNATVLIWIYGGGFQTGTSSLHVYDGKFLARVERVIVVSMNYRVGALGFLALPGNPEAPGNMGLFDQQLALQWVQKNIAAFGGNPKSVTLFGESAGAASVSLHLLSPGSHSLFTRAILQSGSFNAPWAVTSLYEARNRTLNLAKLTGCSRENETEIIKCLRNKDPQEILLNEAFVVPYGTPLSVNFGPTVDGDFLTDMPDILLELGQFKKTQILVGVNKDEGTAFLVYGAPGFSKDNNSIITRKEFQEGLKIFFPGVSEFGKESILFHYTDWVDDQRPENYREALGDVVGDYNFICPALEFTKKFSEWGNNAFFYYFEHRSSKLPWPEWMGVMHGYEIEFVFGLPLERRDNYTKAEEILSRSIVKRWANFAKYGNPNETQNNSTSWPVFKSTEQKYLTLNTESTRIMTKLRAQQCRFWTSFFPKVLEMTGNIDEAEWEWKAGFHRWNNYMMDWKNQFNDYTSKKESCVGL
How it was run: (§2)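 Ellman method as for AChE, using butyrylcholinesterase with BTCI as substrate. Enzyme and compound preincubated 30 min at 37 °C in a CO2 incubator, then DTNB and BTCI added; absorbance read at 417 nm. Screening at 20 μM as % inhibition; IC50 for compounds exceeding 50% inhibition at 20 μM. Triplicate.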

[4] = target: Amyloid-beta precursor protein (Homo sapiens) (UniProt P05067); test: Inhibition of self-induced amyloid beta (1 to 42 residues) (unknown origin) aggregation at 20 uM incubated at 48 hrs by fluorimetry-based thioflavin T assay
Sequence of Amyloid-beta precursor protein (Homo sapiens) (P05067 whole entry, the tested form may be a part): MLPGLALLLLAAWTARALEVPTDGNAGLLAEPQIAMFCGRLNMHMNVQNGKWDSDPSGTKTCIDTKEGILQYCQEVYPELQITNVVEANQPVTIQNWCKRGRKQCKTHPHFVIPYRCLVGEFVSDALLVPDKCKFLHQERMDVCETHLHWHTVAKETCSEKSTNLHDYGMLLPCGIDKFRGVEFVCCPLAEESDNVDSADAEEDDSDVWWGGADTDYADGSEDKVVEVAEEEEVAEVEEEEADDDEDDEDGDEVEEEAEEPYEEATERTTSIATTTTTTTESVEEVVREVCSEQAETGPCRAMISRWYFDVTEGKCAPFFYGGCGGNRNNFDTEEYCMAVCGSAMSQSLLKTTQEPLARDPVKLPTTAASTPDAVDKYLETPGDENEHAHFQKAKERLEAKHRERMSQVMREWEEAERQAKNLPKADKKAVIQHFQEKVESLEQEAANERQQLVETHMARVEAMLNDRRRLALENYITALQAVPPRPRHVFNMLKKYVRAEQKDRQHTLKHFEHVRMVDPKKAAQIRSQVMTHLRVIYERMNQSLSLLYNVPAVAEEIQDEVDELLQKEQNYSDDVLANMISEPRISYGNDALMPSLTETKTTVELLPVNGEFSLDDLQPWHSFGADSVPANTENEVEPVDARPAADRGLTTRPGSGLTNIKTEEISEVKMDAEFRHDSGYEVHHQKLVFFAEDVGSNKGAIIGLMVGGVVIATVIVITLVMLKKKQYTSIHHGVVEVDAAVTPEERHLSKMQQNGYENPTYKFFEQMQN
How it was run: (§3)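 Aβ1-42 pretreated with HFIP (1 mg mL−1) and dried, then incubated with compound (20 μM) at 37 °C for 24 h; an aliquot transferred and incubated further to 48 h. Glycine–NaOH buffer pH 8.0 with 5 μM ThT added; fluorescence read at 440–485 nm. % inhibition calculated against the Aβ-only control taken as 0%.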

[5] = target: Amyloid-beta precursor protein (Homo sapiens) (UniProt P05067); test: Inhibition of self-induced amyloid beta (1 to 42 residues) (unknown origin) aggregation at 20 uM incubated at 24 hrs by fluorimetry-based thioflavin T assay; how it was run: as §3
[6] = target: Amyloid-beta precursor protein (Homo sapiens) (UniProt P05067); test: Inhibition of self-induced amyloid beta (1 to 42 residues) (unknown origin) aggregation assessed as reduction in fibrils formation measured after 72 hrs by FE-SEM analysis
How it was run: (§4)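 HFIP-pretreated Aβ1-42 incubated with or without inhibitor for 72 h; samples placed on carbon-coated copper grids, dried 1 h at 37 °C, imaged by FE-SEM. Glycine–NaOH buffer served as blank and Aβ alone as control.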

[7] = target: Amyloid-beta precursor protein (Homo sapiens) (UniProt P05067); test: Inhibition of self-induced amyloid beta (1 to 42 residues) (unknown origin) aggregation assessed as reduction in plaques formation measured after 72 hrs by FE-SEM analysis; how it was run: as §4
Cholinesterase [8] = target: T3, Cholinesterase; test: Inhibition of recombinant BuChE (unknown origin) using BTCI as substrate preincubated for 30 mins followed by substrate addition by TECAN multiplate reader analysis; how it was run: as §2

## C#CCOc1c(CN2CCOCC2)cc(-c2cc(=O)c3ccccc3o2)cc1OCC
[1]
  inhibition at 20 µM: 8.37%

## C#CCCCOc1c(CN2CCCCC2)cc(-c2cc(=O)c3ccccc3o2)cc1OC
[1]
  inhibition at 20 µM: 15.6%
[2]
  inhibition at 20 µM: 0.75%
Cholinesterase [3]
  inhibition: 21.6%

## C#CCCCOc1c(CN2CCN(c3ccccc3)CC2)cc(-c2cc(=O)c3ccccc3o2)cc1OC
[1]
  inhibition at 20 µM: 13.1%
[2]
  inhibition at 20 µM: 2.6%
Cholinesterase [3]
  inhibition: 1.69%

## C#CCCCOc1c(CN2CCN(Cc3ccccc3)CC2)cc(-c2cc(=O)c3ccccc3o2)cc1OC
[1]
  inhibition at 20 µM: 22.8%
[4]
  inhibition: 28.1%
[2]
  inhibition at 20 µM: 5.26%
[5]
  inhibition: 22.9%
Cholinesterase [3]
  inhibition: 7.42%

## C#CCCCOc1c(CN2CCCCC2)cc(-c2cc(=O)c3ccccc3o2)cc1CN1CCCCC1
[1]
  inhibition at 20 µM: 19.7%
[4]
  inhibition: 18%
[5]
  inhibition: 12%
Cholinesterase [3]
  inhibition: 13.7%

## C#CCCCOc1c(CN(C)Cc2ccccc2)cc(-c2cc(=O)c3ccccc3o2)cc1OC
[1]
  inhibition at 20 µM: 17.5%
Cholinesterase [3]
  inhibition: 17.6%

## C#CCCCOc1c(CN2CCOCC2)cc(-c2cc(=O)c3ccccc3o2)cc1OC
[1]
  inhibition at 20 µM: 18.8%
Cholinesterase [3]
  inhibition: 3.35%

## Oc1ccc(/C=C/c2cc(O)cc(O)c2)cc1
[6]
  inhibition: Active
[7]
  inhibition: Active

## C#CCCCOc1c(CN2CCc3ccccc3C2)cc(-c2cc(=O)c3ccccc3o2)cc1OC
[1]
  inhibition at 20 µM: 19.8%
Cholinesterase [8]
  IC50: 18.9 µM
[2]
  inhibition at 20 µM: 11.3%
Cholinesterase [3]
  inhibition: 51.5%

## C#CCCCOc1c(CN2CCOCC2)cc(-c2cc(=O)c3ccccc3o2)cc1CN1CCOCC1
[1]
  inhibition at 20 µM: 18.1%
[4]
  inhibition: 26.9%
[5]
  inhibition: 23.9%
Cholinesterase [3]
  inhibition: 1%
